# Laboratory results published in ChEMBL document CHEMBL1125563, “Selective, centrally acting serotonin 5-HT2 antagonists. 1. 2- and 6-substituted 1-phenyl-3-(4-piperidinyl)-1H-indoles” (J Med Chem, 1992).
# How the values were obtained:
# [1] = target: T1, Adrenergic receptor alpha-1 (Rattus norvegicus, UniProt P15823+P23944+P43140); assay: Displacement of [3H]prazosin from Alpha-1 adrenergic receptor of whole rat brain membranes; assay type: cell membranes, Membrane
# T1 sequence (P15823 whole entry): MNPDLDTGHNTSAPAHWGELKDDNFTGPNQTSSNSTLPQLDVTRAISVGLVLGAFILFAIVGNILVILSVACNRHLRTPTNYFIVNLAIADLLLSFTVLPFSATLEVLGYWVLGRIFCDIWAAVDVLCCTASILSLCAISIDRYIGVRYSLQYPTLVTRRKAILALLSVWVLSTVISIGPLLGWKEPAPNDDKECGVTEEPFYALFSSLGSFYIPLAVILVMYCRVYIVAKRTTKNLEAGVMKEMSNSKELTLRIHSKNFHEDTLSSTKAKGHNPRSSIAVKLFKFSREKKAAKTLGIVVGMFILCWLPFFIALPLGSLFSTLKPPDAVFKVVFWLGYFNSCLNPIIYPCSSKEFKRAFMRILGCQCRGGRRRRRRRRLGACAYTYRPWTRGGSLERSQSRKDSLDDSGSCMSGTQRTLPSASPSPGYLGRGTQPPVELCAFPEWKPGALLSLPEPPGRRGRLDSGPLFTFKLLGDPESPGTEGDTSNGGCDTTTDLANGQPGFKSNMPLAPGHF
# T1 sequence (P23944 whole entry): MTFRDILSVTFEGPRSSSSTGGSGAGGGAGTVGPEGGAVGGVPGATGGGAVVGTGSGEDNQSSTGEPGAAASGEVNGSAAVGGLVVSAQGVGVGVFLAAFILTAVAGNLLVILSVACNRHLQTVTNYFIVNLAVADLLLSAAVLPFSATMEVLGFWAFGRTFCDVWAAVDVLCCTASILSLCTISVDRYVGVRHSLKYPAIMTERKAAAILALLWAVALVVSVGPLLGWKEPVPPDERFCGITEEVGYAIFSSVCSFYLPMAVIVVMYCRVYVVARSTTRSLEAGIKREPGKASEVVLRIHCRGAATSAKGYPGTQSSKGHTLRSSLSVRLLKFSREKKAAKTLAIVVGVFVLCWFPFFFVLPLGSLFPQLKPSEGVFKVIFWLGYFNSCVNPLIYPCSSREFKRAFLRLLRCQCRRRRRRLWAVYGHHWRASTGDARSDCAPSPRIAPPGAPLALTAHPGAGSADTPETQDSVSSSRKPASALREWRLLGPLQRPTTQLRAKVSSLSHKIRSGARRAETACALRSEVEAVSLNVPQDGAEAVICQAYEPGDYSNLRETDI
# T1 sequence (P43140 whole entry): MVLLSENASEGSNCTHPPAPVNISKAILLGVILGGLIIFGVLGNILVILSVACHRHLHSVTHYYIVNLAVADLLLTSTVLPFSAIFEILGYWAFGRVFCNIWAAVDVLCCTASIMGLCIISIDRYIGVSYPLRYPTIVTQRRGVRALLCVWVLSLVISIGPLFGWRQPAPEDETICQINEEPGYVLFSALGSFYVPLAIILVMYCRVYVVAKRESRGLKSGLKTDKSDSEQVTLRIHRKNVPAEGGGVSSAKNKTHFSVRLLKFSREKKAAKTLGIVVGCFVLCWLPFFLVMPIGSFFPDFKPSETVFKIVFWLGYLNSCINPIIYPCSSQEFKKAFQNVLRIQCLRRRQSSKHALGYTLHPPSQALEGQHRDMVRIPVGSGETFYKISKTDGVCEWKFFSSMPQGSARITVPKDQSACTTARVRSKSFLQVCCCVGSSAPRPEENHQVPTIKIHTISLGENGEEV
# Outline: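 α1 adrenoceptor binding measured as displacement of [3H]prazosin from whole rat brain membranes. Five test-drug concentrations spanning three decades in triplicate, two full curves; IC50 from log concentration-effect curves, logarithmic mean of at least two determinations.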
# Rattus norvegicus [2] = assay: Compound was evaluated for the inhibition of quipazine-induced head twitches after 2 h (administered subcutaneously); assay type: functional; settings: sc
# Rattus norvegicus [3] = assay: Compound was evaluated for the inhibition of quipazine-induced head twitches after 24 hr (administered subcutaneously); assay type: functional; settings: sc
# [4] = target: Serotonin 2 (5-HT2) receptor (Rattus norvegicus, UniProt P30994+P08909+P14842); assay: Displacement of [3H]ketanserin from 5-hydroxytryptamine 2 receptor from rat cortical membranes.; assay type: cell membranes, Membrane
# Outline: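 [3H]ketanserin displacement from rat cortical membranes (5-HT2). Five concentrations across three decades in triplicate, two full curves; IC50 estimated on a log-concentration scale, given as logarithmic mean of at least two determinations.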
# D(2) dopamine receptor = D(2) dopamine receptor (Rattus norvegicus, UniProt P61169); assay: Displacement of [3H]-spiperone from Dopamine receptor D2 from rat striatal membranes; assay type: cell membranes, Membrane
# Outline: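 [3H]spiperone displacement from rat striatal membranes (D2). Five test-drug concentrations over three decades, in triplicate, two full curves; IC50 from log concentration-effect curves, reported as logarithmic mean of at least two determinations.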
# Mus musculus [5] = organism: Mus musculus; assay: Compound was evaluated for the inhibition of isolation-induced aggression at a threshold of 180 seconds; assay type: functional
# Outline: (§1)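 Isolated male NMRI mice (3 weeks) trained to attack a nonaggressive intruder of the same strain; only mice with attack latency <25 s included. Pretested just before dosing and 2 h after sc test substance; observation maximum 180 s; at least eight mice per dose.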
# Mus musculus [6] = organism: Mus musculus; assay: Compound was evaluated for the inhibition of isolation-induced aggression at a threshold of, 90 seconds; assay type: functional; outline: as §1
# Rattus norvegicus [7] = assay: Compound was evaluated for the inhibition of quipazine-induced head twitches after 2 h (administered subcutaneously); 0.11-0.29; assay type: functional; settings: sc
# Rattus norvegicus [8] = assay: Compound was evaluated for the inhibition of quipazine-induced head twitches after 24 hr (administered perorally); 0.014-0.074; assay type: functional; settings: po
# Rattus norvegicus [9] = assay: Compound was evaluated for the inhibition of pergolide-induced reactions after 2 hr (administered subcutaneously); assay type: functional; settings: sc
# Outline: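 Male Wistar rats with unilateral 6-OHDA lesions; test drug sc 2 h before pergolide (0.05 µmol/kg sc) to induce contralateral circling. Effect of each dose expressed as percent of mean of control sessions 1 week before and 1 week after, per rat; at least four rats per dose; ED50 by log-probit analysis.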
# Rattus norvegicus [10] = assay: Compound was evaluated for the inhibition of quipazine-induced head twitches after 24 h (administered subcutaneously); 0.0042-0.061; settings: sc
# Mus musculus [11] = organism: Mus musculus; assay: Compound was evaluated for the inhibition of isolation-induced aggression at a threshold of,90 seconds; assay type: functional; outline: as §1
# Rattus norvegicus [12] = assay: Compound was evaluated for the inhibition of quipazine-induced head twitches after 2 hr (administered subcutaneously); 0.018-0.096; assay type: functional; settings: sc
# Rattus norvegicus [13] = assay: Compound was evaluated for the inhibition of quipazine-induced head twitches after 24 hr (administered subcutaneously); 0.010-0.12; assay type: functional; settings: sc
# Rattus norvegicus [14] = assay: Compound was evaluated for the inhibition of quipazine-induced head twitches after 24 h (administered perorally); 0.056-0.22; assay type: functional; settings: po
# Rattus norvegicus [15] = assay: Compound was evaluated for the inhibition of quipazine-induced head twitches after 2 hr (administered subcutaneously); 0.010-0.24; assay type: functional; settings: sc
# Rattus norvegicus [16] = assay: Compound was evaluated for the inhibition of quipazine-induced head twitches after 24 hr (administered subcutaneously); 0.0027-0.031; assay type: functional; settings: sc
# Rattus norvegicus [17] = assay: Compound was evaluated for the inhibition of quipazine-induced head twitches after 24 hr (administered perorally); 0.010-0.048; assay type: functional; settings: po
# Sequence of D(2) dopamine receptor (P61169 whole entry): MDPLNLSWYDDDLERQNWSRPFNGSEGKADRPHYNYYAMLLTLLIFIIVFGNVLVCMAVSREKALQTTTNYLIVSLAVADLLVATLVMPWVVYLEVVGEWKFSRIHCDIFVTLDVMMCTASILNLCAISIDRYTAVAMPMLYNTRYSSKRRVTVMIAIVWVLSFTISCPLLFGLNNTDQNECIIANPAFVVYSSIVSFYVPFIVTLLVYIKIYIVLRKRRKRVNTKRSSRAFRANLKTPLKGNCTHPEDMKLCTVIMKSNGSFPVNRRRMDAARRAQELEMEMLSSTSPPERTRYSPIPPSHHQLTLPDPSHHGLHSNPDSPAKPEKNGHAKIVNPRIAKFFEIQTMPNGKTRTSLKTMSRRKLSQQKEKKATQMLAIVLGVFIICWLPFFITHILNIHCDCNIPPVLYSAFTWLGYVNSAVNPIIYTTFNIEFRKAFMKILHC
IC50 [1] [nM],IC50 [4] [nM],IC50 (D(2) dopamine receptor) [nM],SMILES,further results
730,16,,CC(C)c1ccc2c(C3CCN(CCN4CCN(C(C)C)C4=O)CC3)cn(-c3ccc(F)cc3)c2c1,ED50 (Rattus norvegicus [2]): > 0.54 µmol/kg; ED50 (Rattus norvegicus [3]): > 4.3 µmol/kg
24,0.82,,Cc1ccc2c(C3CCN(CCN4CCNC4=O)CC3)cn(-c3ccc(F)cc3)c2c1,
450,6,,Cc1ccc2c(C3CCN(CCN4CCN(C(C)C)C4=O)CC3)cn(-c3ccc(Cl)cc3)c2c1,
91,2.9,,CC(C)N1CCN(CCN2CCC(c3cn(-c4ccc(F)cc4)c4cc(C(F)(F)F)ccc34)CC2)C1=O,
76,1.8,,Cc1ccc2c(C3CCN(CCNC(=O)NC(C)C)CC3)cn(-c3ccc(F)cc3)c2c1,
27,60,590,Cc1ccc2c(C3CCN(CCN4CCN(C(C)C)C4=O)CC3)c[nH]c2c1,ED50 (Rattus norvegicus [2]): > 0.84 µmol/kg
39,4.5,290,CC(C)N1CCN(CCN2CCC(c3cn(-c4ccccc4)c4cc(Cl)ccc34)CC2)C1=O,

# Further lines, the compound ahead of its results:
SMILES,IC50 [1] [nM],IC50 [4] [nM],IC50 (D(2) dopamine receptor) [nM],further results
CC(C)c1ccc2c(C3CCN(CCN4CCNC4=O)CC3)cn(-c3ccc(F)cc3)c2c1,250,18,2600,
CC(C)NC(=O)N(C)CCN1CCC(c2cn(-c3ccc(F)cc3)c3cc(Cl)ccc23)CC1,26,2.2,74,ED50 (Mus musculus [5]): > 21 µmol/kg; ED50 (Mus musculus [6]): > 21 µmol/kg; ED50 (Rattus norvegicus [7]): 0.18 µmol/kg; ED50 (Rattus norvegicus [8]): 0.032 µmol/kg; ED50 (Rattus norvegicus [9]): > 21 µmol/kg; ED50 (Rattus norvegicus [10]): 0.016 µmol/kg
Cc1ccc2c(C3CCN(CCN4CCN(C(C)C)C4=O)CC3)cn(-c3ccc(F)cc3)c2c1,85,1.6,,ED50 (Mus musculus [5]): 7.3 µmol/kg; ED50 (Mus musculus [11]): 13 µmol/kg; ED50 (Rattus norvegicus [12]): 0.042 µmol/kg; ED50 (Rattus norvegicus [13]): 0.036 µmol/kg; ED50 (Rattus norvegicus [14]): 0.11 µmol/kg; ED50 (Rattus norvegicus [9]): > 18 µmol/kg
CNC(=O)N(C)CCN1CCC(c2cn(-c3ccc(F)cc3)c3cc(Cl)ccc23)CC1,16,1.6,82,ED50 (Mus musculus [5]): > 23 µmol/kg; ED50 (Mus musculus [6]): > 23 µmol/kg; ED50 (Rattus norvegicus [15]): 0.049 µmol/kg; ED50 (Rattus norvegicus [16]): 0.0092 µmol/kg; ED50 (Rattus norvegicus [9]): > 23 µmol/kg; ED50 (Rattus norvegicus [17]): 0.022 µmol/kg
CC(C)N1CCN(CCN2CCC(c3cn(-c4ccccc4F)c4cc(Cl)ccc34)CC2)C1=O,120,3.7,,
